Results reported in PubChem BioAssay AID1381 (University of Pittsburgh Molecular Library Screening Center, 2008).
Out of some 220,000 compounds screened, about 1,000 (0.45%) were called active.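 The calls were made as follows: active = plate z-score of nuclear minus cytoplasmic receptor signal below a set negative limit, without overly bright fluorescence or cell loss (cut at about -3.5 in these data, passing the limit was not always enough); inactive = the rest, inconclusive results apart.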 What follows is part of a selection rich in actives, with near analogues and random picks from the rest.

Experiment: inhibitors of GR-EGFP nuclear translocation, primary screen, dynein cargo transport inhibitor project, imaging, high-content, 3617.4 mouse cells (AID 1381)
Conditions: stimulated with dexamethasone, 1 µM
How it was run: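 Buffer or medium: tet-free, stripped-serum medium; Also added: dexamethasone, 1.0 µM final; Technique: high-content fluorescence imaging after fixation; Times: 48 h induction, 1 h compound, 30 min dex at 37 °C; Read-out: per-cell GR-EGFP intensity, nucleus versus surrounding cytoplasmic ring, well-averaged.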

[1] = measured here: cell count per field, at 20 µM
[2] = measured here: cytoplasmic GR-EGFP intensity, at 20 µM, stronger effect = higher value
[3] = measured here: nuclear GR-EGFP intensity, at 20 µM, stronger effect = lower value
[4] = measured here: cell count per field, at 50 µM
[5] = measured here: cytoplasmic GR-EGFP intensity, at 50 µM, stronger effect = higher value
[6] = measured here: nuclear GR-EGFP intensity, at 50 µM, stronger effect = lower value

SMILES: CCCC1NC(=S)NC(C)=C1C(C)=O (stereo unspecified)
- z-score (at 20 µM, stronger effect = lower value): 0.661 (inactive)
- z-score [1]: 0.486
- z-score [2]: -0.194
- z-score [3]: 0.234

SMILES: CSC1=N/C(=C\c2ccc3c(c2)OCO3)C(=O)S1
- z-score (at 50 µM, stronger effect = lower value): -0.0628 (inactive)
- z-score [4]: -0.123
- z-score [5]: -0.227
- z-score [6]: -0.89

SMILES: COc1ccc(C(C#N)N2N=C(C)CC2(C)C)cc1 (stereo unspecified)
- z-score (at 20 µM, stronger effect = lower value): -0.0116 (inactive)
- z-score [1]: -0.511
- z-score [2]: -0.208
- z-score [3]: -0.808

SMILES: CCOC(=O)C1=C(CC)OC(N)=C(C#N)C1c1ccc(F)cc1F (stereo unspecified)
- z-score (at 20 µM, stronger effect = lower value): -3.05 (inactive)
- z-score [1]: -0.462
- z-score [2]: 0.472
- z-score [3]: -1.28

SMILES: CC(=O)Cn1ncc(N2CCOCC2)c(Br)c1=O
- z-score (at 20 µM, stronger effect = lower value): 1.61 (inactive)
- z-score [1]: -0.679
- z-score [2]: -0.251
- z-score [3]: 0.837

SMILES: O=C(Nc1ccn(Cc2ccccc2)n1)c1n[nH]c([N+](=O)[O-])c1Cl
- z-score (at 20 µM, stronger effect = lower value): 1.15 (inactive)
- z-score [1]: -1.23
- z-score [2]: -0.194
- z-score [3]: 0.757

SMILES: O=Cc1ccc(Oc2cccc(C(F)(F)F)c2)nc1
- z-score (at 20 µM, stronger effect = lower value): 1.74 (inactive)
- z-score [1]: -2.12
- z-score [2]: 0.359
- z-score [3]: 1.33

SMILES: COC(=O)c1cc(C(=O)N(Cc2ccccc2)c2ccccn2)cc([N+](=O)[O-])c1
- z-score (at 20 µM, stronger effect = lower value): -0.154 (inactive)
- z-score [1]: -0.0688
- z-score [2]: -0.223
- z-score [3]: -0.31

SMILES: CCN(CC)C(=O)CN(c1cccc([N+](=O)[O-])c1)S(=O)(=O)c1ccccc1
- z-score (at 20 µM, stronger effect = lower value): -0.611 (inactive)
- z-score [1]: 0.944
- z-score [2]: -0.266
- z-score [3]: -0.263

SMILES: O=C1C=C(c2ccc(Cl)cc2)C(=O)N1Nc1ccccc1
- z-score (at 20 µM, stronger effect = lower value): -4.4 (active)
- z-score [1]: -0.124
- z-score [2]: 2.35
- z-score [3]: -1.87

SMILES: O=C1c2ccccc2C(=O)N1Cc1cc(-c2ccccc2Cl)no1
- z-score (at 20 µM, stronger effect = lower value): -0.0385 (inactive)
- z-score [1]: -0.0908
- z-score [2]: -0.215
- z-score [3]: 0.196

SMILES: CSc1nc2c(c(=O)[nH]1)C(c1cccc(Cl)c1Cl)CC(=O)N2 (stereo unspecified)
- z-score (at 20 µM, stronger effect = lower value): -0.956 (inactive)
- z-score [1]: 0.453
- z-score [2]: -0.232
- z-score [3]: -0.546

SMILES: COc1ccc(Cl)cc1-n1c(C)cc(C(=O)OCC(=O)N2CC(=O)Nc3ccccc32)c1C
- z-score (at 20 µM, stronger effect = lower value): -0.945 (inactive)
- z-score [1]: 0.925
- z-score [2]: -0.291
- z-score [3]: -0.693

SMILES: O=C1C=CC(=O)N1c1ccc(N2CCCCC2)cc1
- z-score (at 20 µM, stronger effect = lower value): -4.11 (active)
- z-score [1]: -2.21
- z-score [2]: 2.18
- z-score [3]: -1.81

SMILES: Cc1ccc(C(C)NC(=O)Cn2nc(C)c([N+](=O)[O-])c2C)cc1 (stereo unspecified)
- z-score (at 20 µM, stronger effect = lower value): -0.784 (inactive)
- z-score [1]: 0.727
- z-score [2]: -0.261
- z-score [3]: -0.607

SMILES: O=C1c2cccc3cc(Br)cc(c23)C(=O)N1Nc1ccccc1
- z-score (at 20 µM, stronger effect = lower value): 0.228 (inactive)
- z-score [1]: 0.252
- z-score [2]: -0.199
- z-score [3]: 0.671

SMILES: CCOc1ccccc1N1CCN(C(=O)COc2ccc3c(C)cc(=O)oc3c2)CC1
- z-score (at 20 µM, stronger effect = lower value): 1.35 (inactive)
- z-score [1]: -0.138
- z-score [2]: -0.356
- z-score [3]: 0.787

SMILES: CC(=O)NCC(=O)N1CCCC(C(=O)c2ccc3c4c(cccc24)CC3)C1 (stereo unspecified)
- z-score (at 20 µM, stronger effect = lower value): 0.368 (inactive)
- z-score [1]: -0.117
- z-score [2]: -0.201
- z-score [3]: 0.261

SMILES: Cc1cc(SCC(=O)c2ccccc2)nc(SCC(=O)c2ccccc2)n1
- z-score (at 20 µM, stronger effect = lower value): 3.42 (inactive)
- z-score [1]: -0.936
- z-score [2]: -0.199
- z-score [3]: -0.0972

SMILES: C[C@@H]1C[C@@H]2O[C@H]2/C=C\C=C\C(=O)Cc2c(Cl)c(O)cc(O)c2C(=O)O1
- z-score (at 20 µM, stronger effect = lower value): -3.8 (active)
- z-score [1]: 0.512
- z-score [2]: 1.82
- z-score [3]: -1.89

SMILES: CC(=O)Nc1cccc([N+](=O)[O-])c1
- z-score (at 20 µM, stronger effect = lower value): 0.101 (inactive)
- z-score [1]: 0.386
- z-score [2]: -0.384
- z-score [3]: 0.092

SMILES: Cc1ccc2nc(C)c3c(c2c1)N(c1ccccc1)CC3
- z-score (at 20 µM, stronger effect = lower value): -0.838 (inactive)
- z-score [1]: 0.0751
- z-score [2]: -0.205
- z-score [3]: -0.482

SMILES: COc1ccc(C2/C=C\CN(S(=O)(=O)c3cccs3)CC(=O)N2Cc2ccc(F)cc2)cc1 (stereo unspecified)
- z-score (at 20 µM, stronger effect = lower value): 1.14 (inactive)
- z-score [1]: -0.515
- z-score [2]: -0.824
- z-score [3]: 0.466

SMILES: NNC(=O)c1ccc(Cl)cc1Cl
- z-score (at 20 µM, stronger effect = lower value): 0.203 (inactive)
- z-score [1]: -0.823
- z-score [2]: -0.243
- z-score [3]: 0.206

SMILES: CCc1c(SCCC(=O)O)nc2ccccc2c1C
- z-score (at 20 µM, stronger effect = lower value): -0.704 (inactive)
- z-score [1]: 0.903
- z-score [2]: -0.252
- z-score [3]: -0.0559

SMILES: Cc1ccc(CNC(=O)Cn2c(=O)c3sccc3n(Cc3cccc([N+](=O)[O-])c3)c2=O)cc1
- z-score (at 20 µM, stronger effect = lower value): -0.763 (inactive)
- z-score [1]: 0.845
- z-score [2]: -0.184
- z-score [3]: -0.435

SMILES: Cc1cccc(-n2cc(CN3CCN(C(=O)c4ncn[nH]4)CC3)c(-c3cccc(F)c3)n2)c1
- z-score (at 20 µM, stronger effect = lower value): 0.856 (inactive)
- z-score [1]: -0.858
- z-score [2]: -0.164
- z-score [3]: 0.386

SMILES: CC1=C/C(=N\OS(=O)(=O)c2ccccc2)C=CC1=O
- z-score (at 50 µM, stronger effect = lower value): -4.5 (active)
- z-score [4]: -1.11
- z-score [5]: 1.28
- z-score [6]: -2.71

SMILES: Clc1cccc(-c2nc3nc4ccccc4nc3n2Cc2ccco2)c1
- z-score (at 20 µM, stronger effect = lower value): -4.09 (active)
- z-score [1]: 0.0368
- z-score [2]: 2.09
- z-score [3]: -1.78

SMILES: CCOc1ccc(C(=O)NC2CCN(CC(=O)NCc3cccs3)CC2)cc1
- z-score (at 20 µM, stronger effect = lower value): -1.07 (inactive)
- z-score [1]: -0.199
- z-score [2]: -0.19
- z-score [3]: -0.737

SMILES: O=C(NCCc1ccccc1)Oc1ccc(Cl)cc1
- z-score (at 20 µM, stronger effect = lower value): -0.396 (inactive)
- z-score [1]: 0.0482
- z-score [2]: -0.223
- z-score [3]: -0.459

SMILES: O=C(CCl)Nc1cccc(CP(=O)(c2ccccc2)c2ccccc2)c1
- z-score (at 20 µM, stronger effect = lower value): -3.86 (active)
- z-score [1]: 0.102
- z-score [2]: 0.338
- z-score [3]: -1.58

SMILES: CCOc1ccc(Br)cc1S(=O)(=O)Nc1cccc(S(=O)(=O)N(CC)CC)c1
- z-score (at 20 µM, stronger effect = lower value): -0.331 (inactive)
- z-score [1]: 0.488
- z-score [2]: -0.167
- z-score [3]: -0.464

SMILES: COc1ccc(-c2cc(C(F)(F)F)nc(SCC(=O)Nc3ccc4c(c3)OCO4)n2)cc1OC
- z-score (at 20 µM, stronger effect = lower value): -0.345 (inactive)
- z-score [1]: 0.664
- z-score [2]: -0.302
- z-score [3]: -0.551
